Active and inactive are the calls of the source. No cut-off for these calls is given here.

Assay [1] deals with PC-12. In words: Induction of neurite outgrowth in rat PC12 cells at 0.26 ug/ml incubated for 24 hrs by microscopic analysis. In kind it is functional, cell-based. A digest of the protocol: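 PC12 cells (2,000/well, collagen I) were treated for 24 h in DMEM with 1% FBS, 1% horse serum and 10 ng/mL NGF containing substance, then cultured 24 h in the same medium without Aβ. Cells were imaged by microscopy before the viability read-out. Cells with neurites equal to, twice, or more than twice the cell length were counted.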

For assay [2], the system named is PC-12. In words: Neuroprotective activity against amyloid beta (1 to 40 residues)-induced toxicity in rat PC12 cells at 0.26 ug/mL pretreated for 24 hrs followed by 1 uM amyloid beta (1 to 40 residues) challenge and measured after 24 hrs by WST-8 assay. A general note: Formazan colour is commonly taken as a measure of viable cells.
Assay [3] concerns PC-12. As to the kind of experiment: Induction of cell proliferation in rat PC12 cells assessed as increase in cell viability at 0.26 ug/ml after 24 hrs in presence of 10 ng/ml NGF by WST-8 assay. In kind it is functional, cell-based. An outline of the steps:
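PC12 cells were seeded at 2,000 cells/well on type I collagen and grown 24 h in DMEM with 10% FBS and 10% horse serum at 37 °C, 5% CO₂. They were then given 24 h in DMEM with 1% FBS, 1% horse serum and 10 ng/mL NGF plus substance, followed by 24 h without Aβ. Viability was read by 10% WST-8 for 1–2 h at A450, relative to 0.004% DMSO vehicle.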

Take `CC(C)(C)C1=C(C=O)[C@](CC(=O)OCc2ccccc2)(C(=O)OCc2ccccc2)C=C1`: the result in assay [1] and in assay [2] was Active.
As to `CC(C)(C)[C@]1(O)C[C@@H]2OC(O)C[C@]2(CO)[C@@]12COC[C@@H]2O` (stereo partly drawn), the outcome in assay [3] was Active. Besides, the result in assay [1] and in assay [2] was inactive.
With `CC(C)(C)[C@@]12C[C@@H]3OC(=O)C[C@]3(C(=O)O1)[C@@]21[C@H](OC(=O)c2ccc(Br)cc2)OC(=O)[C@@H]1OC(=O)c1ccc(Br)cc1`, the outcome in assay [1] and in assay [2] was Active.
On to `CC(=O)O[C@@H]1OC(=O)[C@H](OC(C)=O)[C@]12[C@@]13CC(=O)O[C@H]1C[C@]2(C(C)(C)C)OC3=O`, for which the outcome in assay [3], in assay [1] and in assay [2] was Active.
With `CC(C)(C)[C@]1(O)C[C@@H]2OC(=O)C[C@@]23C(=O)O[C@@H]2OC(=O)[C@H](O)[C@]213`, the result in assay [3], in assay [1] and in assay [2] was Active.

These data come from ChEMBL document CHEMBL4610011, “Bilobalide and PC12 cells: A structure activity relationship study” (Bioorg Med Chem, 2020).
